# Measurements: ChEMBL document CHEMBL4402611, “Phenyl(thio)phosphon(amid)ate Benzenesulfonamides as Potent and Selective Inhibitors of Human Carbonic Anhydrases II and VII Counteract Allodynia in a Mouse Model of Oxaliplatin-Induced Neuropathy” (J Med Chem, 2020)
# Active and inactive are the calls of the source.
# Key:
# [1] = target: Carbonic anhydrase 5A, mitochondrial (Homo sapiens, UniProt P35218); test: Inhibition of human recombinant carbonic anhydrase 5A preincubated with enzyme for 1 hr prior to testing by phenol red-based stopped-flow CO2 hydration assay
# Carbonic anhydrase 7 = Carbonic anhydrase 7 (Homo sapiens, UniProt P43166); test: Inhibition of human recombinant carbonic anhydrase 7 preincubated with enzyme for 1 hr prior to testing by phenol red-based stopped-flow CO2 hydration assay
# Mus musculus [2] = test: Antinociceptive activity in CD-1 albino mouse model of oxaliplatin-induced neuropathic pain assessed as decrease in pain-related behaviour measured as licking latency at 50 mg/kg, po treated on day 15 post oxaliplatin treatment and measured after 15 to 45 mins post dose by cold plate test; assay type: functional, organism-based
# Method in brief: (§1)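 Male CD-1 mice (22–25 g) given oxaliplatin 2.4 mg kg–1 i.p. in 5% glucose on days 1–2, 5–9 and 12–14 (10 injections). On day 15, compounds were suspended in 1% CMC and given once orally. Cold plate held at 4 °C; latency to first hind-paw licking recorded, 30 s cutoff. Readings taken before dosing and at 15, 30, 45 and 60 min after. 12 mice per group over two sets, observers blinded.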
# Carbonic anhydrase 12 = Carbonic anhydrase 12 (Homo sapiens, UniProt O43570); test: Inhibition of human recombinant carbonic anhydrase 12 preincubated with enzyme for 1 hr prior to testing by phenol red-based stopped-flow CO2 hydration assay
# Carbonic anhydrase 2 = Carbonic anhydrase 2 (Homo sapiens, UniProt P00918); test: Inhibition of human recombinant carbonic anhydrase 2 preincubated with enzyme for 1 hr prior to testing by phenol red-based stopped-flow CO2 hydration assay
# Carbonic anhydrase 4 = Carbonic anhydrase 4 (Homo sapiens, UniProt P22748); test: Inhibition of human recombinant carbonic anhydrase 4 preincubated with enzyme for 1 hr prior to testing by phenol red-based stopped-flow CO2 hydration assay
# Carbonic anhydrase 1 = Carbonic anhydrase 1 (Homo sapiens, UniProt P00915); test: Inhibition of human recombinant carbonic anhydrase 1 preincubated with enzyme for 1 hr prior to testing by phenol red-based stopped-flow CO2 hydration assay
# [3] = target: Carbonic anhydrase 5B, mitochondrial (Homo sapiens, UniProt Q9Y2D0); test: Inhibition of human recombinant carbonic anhydrase 5B preincubated with enzyme for 1 hr prior to testing by phenol red-based stopped-flow CO2 hydration assay
# Carbonic anhydrase 9 = Carbonic anhydrase 9 (Homo sapiens, UniProt Q16790); test: Inhibition of human recombinant carbonic anhydrase 9 preincubated with enzyme for 1 hr prior to testing by phenol red-based stopped-flow CO2 hydration assay; assay type: single protein
# [4] = Solubility of compound in water; assay type: physicochemical; details: buffer
# [5] = Stability of compound in human plasma measured up to 120 mins by LC-MS/MS analysis; assay type: ADME, cell-free; details: 2 h
# Method in brief: (§2)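 Analyte (1 μM final) incubated at 37 °C in PBS, 10 mM HCl (pH 2) or human plasma. Sampling at 0, 30, 60 and 120 min, each in triplicate. Samples were quenched with acetonitrile containing verapamil internal standard, centrifuged and diluted. Read-out was LC–MS/MS with positive ESI and MRM on a PFP column.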
# Mus musculus [6] = test: (§3) Antinociceptive activity in CD-1 albino mouse model of oxaliplatin-induced neuropathic pain assessed as decrease in pain-related behaviour measured as licking latency at 100 mg/kg, po treated on day 15 post oxaliplatin treatment and measured after 30 mins post dose by cold plate test; assay type: functional, organism-based; method in brief: as §1
# [7] = Stability of compound in aqueous HCl solution at pH 2 measured up to 120 mins by LC-MS/MS analysis; assay type: physicochemical; details: buffer, pH 2, 2 h; method in brief: as §2
# [8] = Stability of compound in PBS buffer measured up to 120 mins by LC-MS/MS analysis; assay type: physicochemical; details: 2 h; method in brief: as §2
# Mus musculus [9] = test: Antinociceptive activity in orally dosed CD-1 albino mouse model of oxaliplatin-induced neuropathic pain assessed as decrease in pain-related behaviour measured as licking latency treated on day 15 post oxaliplatin treatment and measured upto 45 mins post dose by cold plate test; assay type: functional, organism-based; method in brief: as §1
# Mus musculus [10] = test: Antinociceptive activity in orally dosed CD-1 albino mouse model of oxaliplatin-induced neuropathic pain assessed as decrease in pain-related behaviour measured as licking latency treated on day 15 post oxaliplatin treatment and measured after 15 to 60 mins post dose by cold plate test; assay type: functional, organism-based; method in brief: as §1
# Mus musculus [11] = test: Antinociceptive activity in CD-1 albino mouse model of oxaliplatin-induced neuropathic pain assessed as decrease in pain-related behaviour measured as licking latency at 100 mg/kg, po treated on day 15 post oxaliplatin treatment and measured after 30 to 45 mins post dose by cold plate test; assay type: functional, organism-based; method in brief: as §1
# Mus musculus [12] = test: Antinociceptive activity in CD-1 albino mouse model of oxaliplatin-induced neuropathic pain assessed as decrease in pain-related behaviour measured as licking latency at 10 to 100 mg/kg, po treated on day 15 post oxaliplatin treatment and measured after 15 to 30 mins post dose by cold plate test; assay type: functional, organism-based; method in brief: as §1
# [13] = Stability of compound in aqueous HCl solution assessed as half life at pH 2 measured up to 120 mins by LC-MS/MS analysis; assay type: physicochemical; details: buffer, pH 2, 2 h
# Method in brief: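 Analyte (1 μM final) incubated at 37 °C in 10 mM aqueous HCl (pH 2), sampled in triplicate at 0, 30, 60 and 120 min. Quenched with acetonitrile containing verapamil internal standard, then quantified by LC–MS/MS with positive-ion MRM. Half-life taken from the degradation profile.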
# Mus musculus [14] = test: as §3, with “15” for “30”, “test (reference value: 18.1 +/- 0.3 sec)” for “test”; assay type: functional
# Sequence of Carbonic anhydrase 7 (P43166 whole entry): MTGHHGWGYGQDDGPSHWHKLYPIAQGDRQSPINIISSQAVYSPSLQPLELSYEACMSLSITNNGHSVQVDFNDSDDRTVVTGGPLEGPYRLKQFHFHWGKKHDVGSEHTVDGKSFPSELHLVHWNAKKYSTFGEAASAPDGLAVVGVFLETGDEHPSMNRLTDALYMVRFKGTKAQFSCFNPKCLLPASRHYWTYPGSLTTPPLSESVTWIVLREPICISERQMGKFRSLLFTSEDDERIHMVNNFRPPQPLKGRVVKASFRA
# Sequence of Carbonic anhydrase 5B, mitochondrial (Q9Y2D0 whole entry): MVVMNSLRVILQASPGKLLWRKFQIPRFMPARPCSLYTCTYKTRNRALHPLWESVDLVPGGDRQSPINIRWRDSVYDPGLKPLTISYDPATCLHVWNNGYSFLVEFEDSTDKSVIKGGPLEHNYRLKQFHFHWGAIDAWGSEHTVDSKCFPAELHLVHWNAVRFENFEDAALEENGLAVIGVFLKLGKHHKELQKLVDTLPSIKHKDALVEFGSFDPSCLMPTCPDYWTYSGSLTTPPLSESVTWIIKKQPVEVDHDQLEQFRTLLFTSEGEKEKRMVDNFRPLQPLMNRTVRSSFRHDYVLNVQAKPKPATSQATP
# Sequence of Carbonic anhydrase 4 (P22748 whole entry): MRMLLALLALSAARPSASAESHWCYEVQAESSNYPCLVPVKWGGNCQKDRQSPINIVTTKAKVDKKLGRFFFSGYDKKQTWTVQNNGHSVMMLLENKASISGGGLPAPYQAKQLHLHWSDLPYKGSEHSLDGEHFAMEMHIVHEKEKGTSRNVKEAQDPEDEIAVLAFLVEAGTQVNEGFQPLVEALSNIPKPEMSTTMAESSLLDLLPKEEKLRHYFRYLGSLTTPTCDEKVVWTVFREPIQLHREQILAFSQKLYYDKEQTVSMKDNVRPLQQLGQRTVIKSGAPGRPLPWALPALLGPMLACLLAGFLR
# Sequence of Carbonic anhydrase 12 (O43570 whole entry): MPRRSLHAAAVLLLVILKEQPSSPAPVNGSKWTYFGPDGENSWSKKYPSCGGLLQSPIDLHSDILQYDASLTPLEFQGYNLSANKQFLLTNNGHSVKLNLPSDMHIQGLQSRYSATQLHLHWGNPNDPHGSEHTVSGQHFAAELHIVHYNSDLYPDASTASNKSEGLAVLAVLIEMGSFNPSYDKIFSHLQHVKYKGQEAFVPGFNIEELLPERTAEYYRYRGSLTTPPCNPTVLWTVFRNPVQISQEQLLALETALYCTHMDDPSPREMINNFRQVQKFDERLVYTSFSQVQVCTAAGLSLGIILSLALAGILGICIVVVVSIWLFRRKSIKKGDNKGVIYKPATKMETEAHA
# Sequence of Carbonic anhydrase 1 (P00915 whole entry): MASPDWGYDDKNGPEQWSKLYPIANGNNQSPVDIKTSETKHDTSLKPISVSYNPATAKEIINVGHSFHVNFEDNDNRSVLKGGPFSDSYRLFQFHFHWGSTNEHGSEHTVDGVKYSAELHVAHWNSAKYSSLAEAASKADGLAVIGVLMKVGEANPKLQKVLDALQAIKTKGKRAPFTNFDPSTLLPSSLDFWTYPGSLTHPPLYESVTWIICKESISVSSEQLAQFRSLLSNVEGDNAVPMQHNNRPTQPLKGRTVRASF
# Sequence of Carbonic anhydrase 5A, mitochondrial (P35218 whole entry): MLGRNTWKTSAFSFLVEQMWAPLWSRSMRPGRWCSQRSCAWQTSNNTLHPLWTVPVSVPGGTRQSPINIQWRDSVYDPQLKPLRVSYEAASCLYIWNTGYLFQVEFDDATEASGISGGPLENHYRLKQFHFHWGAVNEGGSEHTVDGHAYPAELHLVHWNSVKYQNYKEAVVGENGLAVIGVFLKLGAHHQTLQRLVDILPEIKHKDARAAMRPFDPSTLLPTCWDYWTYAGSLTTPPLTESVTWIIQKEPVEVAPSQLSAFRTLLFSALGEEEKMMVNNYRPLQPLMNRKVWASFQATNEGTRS
SMILES,Ki [1],Ki (Carbonic anhydrase 7),Activity (Mus musculus [2]),Ki (Carbonic anhydrase 12),Ki (Carbonic anhydrase 2),Ki (Carbonic anhydrase 4),Ki (Carbonic anhydrase 1),Ki [3],Ki (Carbonic anhydrase 9),solubility [4],Stability [5],Activity (Mus musculus [6]),Stability [7],Stability [8],Activity (Mus musculus [9]),Activity (Mus musculus [10]),Activity (Mus musculus [11]),Activity (Mus musculus [12]),Stability [13],Time (Mus musculus [14])
C#CCO[P@@](=O)(Oc1ccc(S(N)(=O)=O)cc1)c1ccccc1,0.0665 µM,0.0713 µM,inactive,0.0492 µM,0.0564 µM,1.98 µM,0.365 µM,0.0661 µM,–,–,–,–,–,–,–,–,–,–,–,–
NS(=O)(=O)c1ccc(OP(=O)(O)c2ccccc2)cc1,0.0763 µM,0.0161 µM,–,0.0308 µM,0.0379 µM,0.22 µM,0.197 µM,0.0528 µM,0.0261 µM,–,–,–,–,–,–,–,–,–,–,–
C#CCO[P@](=O)(Oc1ccc(S(N)(=O)=O)cc1)c1ccccc1,0.108 µM,0.0011 µM,Active,0.0173 µM,0.00078 µM,0.746 µM,0.564 µM,0.0192 µM,–,–,–,–,–,–,–,–,–,–,–,–
NS(=O)(=O)c1ccc(OP(=O)(Oc2ccc(S(N)(=O)=O)cc2)c2ccccc2)cc1,0.284 µM,0.0077 µM,–,0.0169 µM,0.0032 µM,0.36 µM,0.671 µM,0.015 µM,0.0197 µM,Insoluble,Stable,Active,Stable,Stable,–,–,–,–,–,–
COCCOP(=O)(Oc1ccc(S(N)(=O)=O)cc1)c1ccccc1 (racemic),0.0593 µM,0.025 µM,–,0.0357 µM,0.0285 µM,1.64 µM,0.78 µM,0.0672 µM,0.0121 µM,–,–,–,–,–,–,–,–,–,–,–
NS(=O)(=O)c1ccc(OP(=O)(Oc2ccccc2)c2ccccc2)cc1 (racemic),0.47 µM,0.0314 µM,–,0.0246 µM,0.0152 µM,2.62 µM,0.971 µM,0.0227 µM,0.0132 µM,–,–,–,–,–,–,–,–,–,–,–
CC(C)OP(=O)(Oc1ccc(S(N)(=O)=O)cc1)c1ccccc1 (racemic),0.101 µM,0.0062 µM,–,0.042 µM,0.0128 µM,1.2 µM,0.308 µM,0.0198 µM,0.0175 µM,–,Stable,–,Stable,Stable,Dose-dependent effect,–,–,–,–,–
C#CCOP(=O)(Oc1ccc(S(N)(=O)=O)cc1)c1ccccc1 (racemic),0.0821 µM,0.0122 µM,–,0.0267 µM,0.0036 µM,1.32 µM,0.415 µM,0.0384 µM,–,–,Stable,–,Stable,Stable,–,Dose-dependent effect,Active,–,–,–
CCSP(=O)(Oc1ccc(S(N)(=O)=O)cc1)c1ccccc1 (racemic),0.0943 µM,0.0415 µM,–,0.0341 µM,0.0302 µM,1.39 µM,0.727 µM,0.0967 µM,0.027 µM,–,–,–,–,–,–,–,–,–,–,–
NS(=O)(=O)c1ccc(OP(=O)(NCc2ccccc2)c2ccccc2)cc1 (racemic),0.0591 µM,0.0154 µM,–,0.0197 µM,0.0529 µM,0.644 µM,1.71 µM,0.0687 µM,0.0026 µM,–,–,–,–,–,–,–,–,–,–,–
NS(=O)(=O)c1ccc(OP(=O)(Nc2ccccc2)c2ccccc2)cc1 (racemic),0.185 µM,0.0055 µM,–,0.0209 µM,0.0024 µM,0.86 µM,0.818 µM,0.024 µM,0.0196 µM,–,Stable,–,Stable,Stable,–,–,–,Active,–,–
NS(=O)(=O)c1ccc(OP(=O)(c2ccccc2)N2CCCC2)cc1 (racemic),0.0783 µM,0.0093 µM,–,0.0581 µM,0.0017 µM,0.308 µM,0.242 µM,0.0256 µM,0.0289 µM,–,Stable,–,–,Stable,–,–,–,–,Unstable,–
CCCNP(=O)(Oc1ccc(S(N)(=O)=O)cc1)c1ccccc1 (racemic),0.0852 µM,0.0208 µM,–,0.0173 µM,0.0262 µM,1.52 µM,0.759 µM,0.0337 µM,0.0032 µM,–,–,–,–,–,–,–,–,–,–,–
NS(=O)(=O)c1ccc(OP(=O)(SCc2ccccc2)c2ccccc2)cc1 (racemic),0.151 µM,0.0755 µM,–,0.0213 µM,0.0648 µM,4.46 µM,3.26 µM,0.0584 µM,0.025 µM,–,–,–,–,–,–,–,–,–,–,–
CCN(CC)P(=O)(Oc1ccc(S(N)(=O)=O)cc1)c1ccccc1 (racemic),0.107 µM,0.0135 µM,–,0.0468 µM,0.0175 µM,0.371 µM,0.521 µM,0.0491 µM,0.0195 µM,–,–,–,–,–,–,–,–,–,–,–
CCOP(=O)(Oc1ccc(S(N)(=O)=O)cc1)c1ccccc1 (racemic),0.143 µM,0.0382 µM,–,0.0224 µM,0.0366 µM,0.425 µM,0.398 µM,0.0401 µM,0.0187 µM,–,–,–,–,–,–,–,–,–,–,–
COP(=O)(Oc1ccc(S(N)(=O)=O)cc1)c1ccccc1 (racemic),0.0517 µM,0.036 µM,–,0.0472 µM,0.0114 µM,0.259 µM,0.495 µM,0.0243 µM,0.0162 µM,–,–,–,–,–,–,–,–,–,–,–
NS(=O)(=O)c1ccc(OP(=O)(Sc2ccccc2)c2ccccc2)cc1 (racemic),0.382 µM,0.0157 µM,–,0.0392 µM,0.0349 µM,2.63 µM,1.63 µM,0.0287 µM,0.0066 µM,–,–,–,–,–,–,–,–,–,–,–
CCCCCCCCCCCCSP(=O)(Oc1ccc(S(N)(=O)=O)cc1)c1ccccc1 (racemic),0.642 µM,0.101 µM,–,0.0478 µM,0.234 µM,4.16 µM,8.35 µM,0.225 µM,0.0512 µM,–,–,–,–,–,–,–,–,–,–,–
NP(=O)(Oc1ccc(S(N)(=O)=O)cc1)c1ccccc1 (racemic),0.0413 µM,0.0189 µM,–,0.0154 µM,0.0179 µM,0.292 µM,0.195 µM,0.0126 µM,0.0209 µM,–,–,–,–,–,–,–,–,–,–,–
CN1CCN(P(=O)(Oc2ccc(S(N)(=O)=O)cc2)c2ccccc2)CC1 (racemic),0.164 µM,0.017 µM,–,0.0253 µM,0.0091 µM,0.0769 µM,0.391 µM,0.0473 µM,0.0619 µM,Soluble,Stable,–,Stable,Stable,–,–,–,Active,–,–
NS(=O)(=O)c1ccc(OP(=O)(c2ccccc2)N2CCOCC2)cc1 (racemic),0.0439 µM,0.0305 µM,–,0.0276 µM,0.0079 µM,0.12 µM,0.318 µM,0.0274 µM,0.0111 µM,–,–,–,–,–,–,–,–,–,–,–
CC(=O)Nc1nnc(S(N)(=O)=O)s1 [ACETAZOLAMIDE],–,–,–,–,–,–,–,–,–,–,–,–,–,–,–,–,–,–,–,15.8 s
